Hck Nef HTS: blocks Nef-activated human Hck kinase | P08631 | Recombinant Hck-YEEI plus Nef, Z-Lyte FRET kinase assay | inhibition, % at 20 µM | 220,000 tested, 0.68% active;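 active = Hck-Nef kinase inhibition above about 50%, limit read from the data; inactive = inhibition below that limit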;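 note: 0% = DMSO with Hck plus Nef and 100% = Hck alone without Nef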
Target sequence (P08631 whole entry, looked up): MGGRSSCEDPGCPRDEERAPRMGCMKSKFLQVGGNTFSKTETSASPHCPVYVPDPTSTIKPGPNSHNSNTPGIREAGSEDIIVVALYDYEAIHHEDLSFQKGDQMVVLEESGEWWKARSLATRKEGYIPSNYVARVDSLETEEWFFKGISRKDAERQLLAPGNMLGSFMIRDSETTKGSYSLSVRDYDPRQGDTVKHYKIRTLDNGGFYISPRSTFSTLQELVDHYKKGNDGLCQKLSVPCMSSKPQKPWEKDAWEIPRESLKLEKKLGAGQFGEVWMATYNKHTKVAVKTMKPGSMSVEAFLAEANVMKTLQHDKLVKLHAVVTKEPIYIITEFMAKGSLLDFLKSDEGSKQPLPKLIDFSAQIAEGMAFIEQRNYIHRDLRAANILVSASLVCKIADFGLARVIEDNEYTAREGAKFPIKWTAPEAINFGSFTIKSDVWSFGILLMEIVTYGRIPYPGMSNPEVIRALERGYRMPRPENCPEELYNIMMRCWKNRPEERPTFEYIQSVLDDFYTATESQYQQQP
Biofilm kill mix: mixtures killing C. albicans biofilm; C. albicans biofilm persisters + clotrimazole, fluorescence viability; primary screen in compound mixtures of four per well; inhibition, % at 7.6 µM; 120,000 tested, 0.02% active; AID 1242;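 active = inhibition above 30.3% in the primary screen of four-compound pools, then above 30% when the compound was retested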;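 note: compounds exposed to preformed 24 h biofilms for 48 h; 0% = untreated biofilm control and 100% = clotrimazole plus chlorhexidine kill blank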
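Incubation: 24 h biofilm formation, then 48 h compound exposure, 37 °C | Material: C. albicans biofilms | Buffer or medium: RPMI/MOPS medium, pH 7.0 | Measured by: 2-h Alamar Blue fluorescence, 535/590 nm excitation/emission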
p47phox inh: inhibitors of human p47phox binding. P14598. AID 1274. inhibition, % at 24.7 µM. p47phox/p22phox peptide binding, fluorescence polarization, 2 h. 220,000 tested, 0.53% active;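 active = inhibition above about 30%, limit read from the data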;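 note: 0% = p47phox with labelled peptide and 100% = labelled peptide alone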
WT yeast gro inh: growth inhibition of WT yeast, mitochondrial fusion screen. mitochondrial fusion phenotypic screen, WT strain. AID 1362. 190,000 tested, 2.1% active. inhibition, % at 10 µM; in the data active = inhibition above about 58%; tested in S. cerevisiae
RAM inhibit: yeast RAM network inhibition | inhibition, % at 50 µM | 190,000 tested, 1.8% active | S. cerevisiae dse1pr::URA3 reporter, 5-FOA growth OD615, 2 d; analog-sensitive cbk1-as2 kinase mutant strain;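 active = inhibition above a set limit, 3 SD over mean compound inhibition, cut at about 8.4% in these data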;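 note: 0% = DMSO-only wells with no growth and 100% = 10 µM 1-NA-PP1 full growth; inhibition rescues growth on 5-FOA so higher OD means more RAM inhibition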
Arbovirus inh: blocks arbovirus infection. inhibition, % at 10 µM. arbovirus infection cell-based antiviral screen. 200,000 tested, 0.37% active; in the data active = inhibition above about 30%
Active calls of the source: *; ! = not active in a repeat. Hits are enriched below; roughly 4.6% of the tested compounds scored in any of these assays.

For FC(F)(F)c1cccc(Oc2ccc3c(C(F)(F)F)cc(C(F)(F)F)nc3n2)c1 the results were Hck Nef HTS 1.3, p47phox inh -1.2, WT yeast gro inh 12.8, RAM inhibit 6.3 and Arbovirus inh 50.6*.
`Cc1ccccc1OCc1n(CC(=O)OC2CC(C)CCC2C(C)C)c2ccccc2[n+]1C` (stereo not given) gave Hck Nef HTS 30.6, Biofilm kill mix 34.3*!, p47phox inh 38.6*!, WT yeast gro inh 62.3*, RAM inhibit -1.6 and Arbovirus inh -33.5.
O=C(Nc1nc2ccccc2n1Cc1ccccc1)c1ccc(COc2ccccc2[N+](=O)[O-])o1 was read as Hck Nef HTS -0.8, p47phox inh -1.0, WT yeast gro inh -8.8, RAM inhibit 4.4 and Arbovirus inh -33.0.
Screening CCCN(CC(=O)Nc1cc(Cl)cc(Cl)c1)CC(=O)Nc1ccc(F)c(F)c1F returned Hck Nef HTS 1.7, Biofilm kill mix 19.1, p47phox inh -26.7, WT yeast gro inh 73.0*, RAM inhibit 4.0 and Arbovirus inh -44.6.
`Cc1ccc2[nH]c(C(=O)O)c(NC(=O)[C@@H]3C[C@@H]3c3ccccc3)c2c1` gave Hck Nef HTS 16.0, Biofilm kill mix 32.8 and p47phox inh 112.9*.
For Cc1ccc(-c2nnn(CC(=O)N(c3cnc4ccccc4c3)C(C(=O)NC3CCCC3)c3ccncc3)n2)o1 (stereo not given) the results were Hck Nef HTS -0.3, Biofilm kill mix 7.1, p47phox inh 25.0, WT yeast gro inh -7.9, RAM inhibit 8.6* and Arbovirus inh 9.7.
Screening O=C(N=Nc1c(O)[nH]c2ccccc12)c1ccc2c(c1)OCO2 returned Hck Nef HTS 19.7, Biofilm kill mix 11.9, p47phox inh -7.0, WT yeast gro inh 7.5, RAM inhibit 3.6 and Arbovirus inh -3.5.
`O=[N+]([O-])c1ccc(CN2CCN(Cc3c[nH]c4ccccc34)CC2)cc1` gave Hck Nef HTS -9.5, Biofilm kill mix -7.5, p47phox inh 3.4, WT yeast gro inh 3.6, RAM inhibit 0.9 and Arbovirus inh 2.4.
Screening CC12COC3(C(=O)Nc4ccc5ccccc5c4)CC1CCC32C (stereo not given) returned Hck Nef HTS -17.8, Biofilm kill mix -1.6, p47phox inh -3.1, WT yeast gro inh 77.1*, RAM inhibit 7.4 and Arbovirus inh 7.7.
For CCOc1ccc(CCNC(=O)CN2C(=O)NC(CCSC)C2=O)cc1OCC (stereo not given) the results were Hck Nef HTS -10.4, Biofilm kill mix 5.2, p47phox inh -4.4, WT yeast gro inh -12.1, RAM inhibit -0.2 and Arbovirus inh 4.0.
COc1ccc(-c2cc(=O)oc3cc(OCC(C)=O)ccc23)cc1 was read as Hck Nef HTS 4.3, Biofilm kill mix 10.6, p47phox inh 3.2, WT yeast gro inh -12.6, RAM inhibit 4.7 and Arbovirus inh -5.6.
Screening Cc1oc2c(c1C(=O)NCc1cccnc1)C(=O)c1ccccc1C2=O returned Hck Nef HTS 9.9, Biofilm kill mix 6.5, p47phox inh 0.7, WT yeast gro inh 87.8*, RAM inhibit -0.3 and Arbovirus inh -22.1.
`O=C(Oc1ccccc1)c1cccc2cccnc12` gave Hck Nef HTS 8.1, p47phox inh 99.2*, WT yeast gro inh -8.9, RAM inhibit -0.1 and Arbovirus inh 12.3.
For Cc1ccccc1C(=O)Oc1ccc(-c2csnn2)cc1 the results were Hck Nef HTS 19.8, Biofilm kill mix 10.6 and p47phox inh -12.1.
CCCCNC(=O)CSc1nc2ccsc2c(=O)n1CCCC(=O)NCCc1ccc(S(N)(=O)=O)cc1 was read as Hck Nef HTS 21.6, Biofilm kill mix 2.4, p47phox inh 31.0*, WT yeast gro inh -1.0, RAM inhibit 2.9 and Arbovirus inh -7.3.
CC(=O)Nc1ccc(NC(=O)C(Cc2ccccc2)NC(=O)C2CCC(C)CC2)cc1 (stereo not given) was read as Hck Nef HTS 0.7, Biofilm kill mix 11.9, p47phox inh -4.0, WT yeast gro inh -1.4, RAM inhibit 4.4 and Arbovirus inh -13.6.
Screening CC(C)Oc1ccc(C(=O)Nc2cccc3cccnc23)cc1 returned Hck Nef HTS 24.8, Biofilm kill mix 6.5, p47phox inh -8.2, WT yeast gro inh 58.7*, RAM inhibit 6.9 and Arbovirus inh 18.4.
Screening CCc1ccc(NC(=S)Nc2cccc3cnccc23)cc1 returned Hck Nef HTS 24.2, Biofilm kill mix 21.1, p47phox inh -3.9, WT yeast gro inh 61.0*, RAM inhibit 0.8 and Arbovirus inh 21.6.
Screening CN(c1ccccc1)S(=O)(=O)c1ccc(NC(=S)NC(=O)c2ccccc2)cc1 returned Hck Nef HTS 2.2, p47phox inh -14.4, WT yeast gro inh 29.9, RAM inhibit 1.1 and Arbovirus inh 5.9.
`O=C1C=C(Nc2ccccc2)c2ccccc2C1=O` gave Hck Nef HTS 2.8, Biofilm kill mix 12.7, p47phox inh 6.8, WT yeast gro inh 73.9*, RAM inhibit 1.6 and Arbovirus inh -22.2.
O=C(Nc1nnc(-c2cccs2)o1)c1cc(-c2ccccc2)nc2ccccc12 was read as Hck Nef HTS -4.8, Biofilm kill mix 12.5, p47phox inh -11.4, WT yeast gro inh 71.2*, RAM inhibit 3.0 and Arbovirus inh -10.6.
Screening Fc1ccc(C2c3cccn3CCN2C(=S)Nc2cccc(Br)c2)cc1 (stereo not given) returned Hck Nef HTS 20.6, Biofilm kill mix 8.9, p47phox inh -11.0, WT yeast gro inh 86.3*, RAM inhibit 2.6 and Arbovirus inh -18.0.
`Cc1cccc(NC(=O)c2ccccc2-c2ccccc2)c1` gave Hck Nef HTS -4.3, Biofilm kill mix 14.2, p47phox inh -10.3, WT yeast gro inh 3.1, RAM inhibit -0.1 and Arbovirus inh 4.0.
`COc1ccc(NS(=O)(=O)c2cccc(C(=O)N/N=C/c3ccccn3)c2)cc1` gave Hck Nef HTS 1.2, Biofilm kill mix 1.3, p47phox inh -8.5, WT yeast gro inh -16.2, RAM inhibit 2.3 and Arbovirus inh -11.1.
Screening CCOC(=O)/C(C#N)=C/c1cc2ccccc2nc1N1CCOCC1 returned Hck Nef HTS 2.1, Biofilm kill mix -0.8, p47phox inh -10.5, WT yeast gro inh 1.3, RAM inhibit 1.4 and Arbovirus inh -4.1.
`C=CCOC(=O)C1=C[C@@H](c2coc3ccccc3c2=O)C[C@@H](OCc2ccc(CO)cc2)O1` gave Hck Nef HTS 11.5, Biofilm kill mix 17.4, WT yeast gro inh 68.1*, RAM inhibit 3.4 and Arbovirus inh 2.5.
Screening c1ccc(-c2nc(CSc3nnc(-c4cccs4)o3)cs2)cc1 returned Hck Nef HTS 3.9, p47phox inh -12.0, WT yeast gro inh 19.1, RAM inhibit 9.9* and Arbovirus inh -3.1.
CCCC(c1nnnn1CC1CCCO1)N1CCN(c2cc(Cl)ccc2C)CC1 (stereo not given) was read as Hck Nef HTS 5.5, p47phox inh -8.3, WT yeast gro inh 65.3*, RAM inhibit 0.8 and Arbovirus inh -18.6.
`CCOc1cc(N2CCOCC2)c(OCC)cc1NC(=O)C(C)C` gave Hck Nef HTS 22.9, Biofilm kill mix 7.0 and p47phox inh -6.3.
